# Test results from PubChem BioAssay AID624406 (The Scripps Research Institute Molecular Screening Center, 2012).
# Calls of active or inactive are those of the source.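 The calls were made as follows: active = inhibition of radioligand binding at or above 50% in any panel; inactive = inhibition below 50%.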
# Experiments:
# Assay in all cases: off-target binding at receptors and transporters, profiling panel, selectivity assay for HCV core dimerization inhibitor project, cell-based, radioligand binding, Ricerca panel (AID 624406)
# Dopamine D2S = conditions: at 10 µM, active compounds read high
# In short: (§1)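 Read-out basis: % radioligand displacement, negatives meaning binding stimulation; controls: reference standards in each run; repeats: duplicates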
# [1] = target: Neuropeptide Y receptor type 2 (Homo sapiens) (UniProt P49146); conditions: Neuropeptide Y Y2, at 10 µM, active compounds read high
# In short: as §1
# Histamine H3 = conditions: at 10 µM, active compounds read high
# In short: as §1
# Nicotinic Acetylcholine = conditions: at 10 µM, active compounds read high
# In short: as §1
# [2] = test system: Transporter, Dopamine (DAT); conditions: at 10 µM, active compounds read high
# In short: as §1
# Purinergic P2X = conditions: at 10 µM, active compounds read high
# In short: as §1
# Melatonin MT1 = conditions: at 10 µM, active compounds read high
# In short: as §1
# Thyroid Hormone = conditions: at 10 µM, active compounds read high
# In short: as §1
# [3] = test system: Transporter, Norepinephrine (NET); conditions: at 10 µM, active compounds read high
# In short: as §1
# [4] = target: D(3) dopamine receptor (Homo sapiens) (UniProt P35462); conditions: Dopamine D3, at 10 µM, active compounds read high
# In short: as §1
# [5] = target: Glucocorticoid receptor (Homo sapiens) (UniProt P04150); conditions: at 10 µM, active compounds read high
# Chain of Glucocorticoid receptor (Homo sapiens) (P04150 whole entry, looked up): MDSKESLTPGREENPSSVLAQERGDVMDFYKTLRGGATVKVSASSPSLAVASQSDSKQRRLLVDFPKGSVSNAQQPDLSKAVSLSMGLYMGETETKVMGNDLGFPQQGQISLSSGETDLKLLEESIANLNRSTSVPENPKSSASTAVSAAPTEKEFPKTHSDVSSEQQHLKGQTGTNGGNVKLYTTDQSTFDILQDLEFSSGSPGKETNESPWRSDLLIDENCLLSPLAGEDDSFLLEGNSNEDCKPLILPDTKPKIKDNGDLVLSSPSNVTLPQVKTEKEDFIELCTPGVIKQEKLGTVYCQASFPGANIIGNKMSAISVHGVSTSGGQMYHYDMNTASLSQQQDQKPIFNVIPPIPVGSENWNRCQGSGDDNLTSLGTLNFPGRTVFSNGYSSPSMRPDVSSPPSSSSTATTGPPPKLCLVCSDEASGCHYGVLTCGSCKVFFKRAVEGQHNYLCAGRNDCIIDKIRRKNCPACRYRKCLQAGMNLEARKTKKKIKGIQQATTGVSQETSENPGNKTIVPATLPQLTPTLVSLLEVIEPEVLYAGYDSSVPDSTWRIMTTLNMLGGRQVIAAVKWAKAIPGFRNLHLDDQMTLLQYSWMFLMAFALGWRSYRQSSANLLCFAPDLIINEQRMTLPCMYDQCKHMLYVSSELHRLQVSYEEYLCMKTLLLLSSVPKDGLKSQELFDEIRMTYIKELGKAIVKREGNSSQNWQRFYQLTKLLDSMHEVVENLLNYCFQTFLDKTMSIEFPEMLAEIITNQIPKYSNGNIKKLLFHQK
# In short: as §1
# Adenosine A1 = conditions: at 10 µM, active compounds read high
# In short: as §1
# Purinergic P2Y = conditions: at 10 µM, active compounds read high
# In short: as §1
# Prostanoid EP4 = conditions: at 10 µM, active compounds read high
# In short: as §1
# [6] = target: Muscarinic acetylcholine receptor M3 (Homo sapiens) (UniProt P20309); conditions: at 10 µM, active compounds read high
# Chain of Muscarinic acetylcholine receptor M3 (Homo sapiens) (P20309 whole entry, looked up): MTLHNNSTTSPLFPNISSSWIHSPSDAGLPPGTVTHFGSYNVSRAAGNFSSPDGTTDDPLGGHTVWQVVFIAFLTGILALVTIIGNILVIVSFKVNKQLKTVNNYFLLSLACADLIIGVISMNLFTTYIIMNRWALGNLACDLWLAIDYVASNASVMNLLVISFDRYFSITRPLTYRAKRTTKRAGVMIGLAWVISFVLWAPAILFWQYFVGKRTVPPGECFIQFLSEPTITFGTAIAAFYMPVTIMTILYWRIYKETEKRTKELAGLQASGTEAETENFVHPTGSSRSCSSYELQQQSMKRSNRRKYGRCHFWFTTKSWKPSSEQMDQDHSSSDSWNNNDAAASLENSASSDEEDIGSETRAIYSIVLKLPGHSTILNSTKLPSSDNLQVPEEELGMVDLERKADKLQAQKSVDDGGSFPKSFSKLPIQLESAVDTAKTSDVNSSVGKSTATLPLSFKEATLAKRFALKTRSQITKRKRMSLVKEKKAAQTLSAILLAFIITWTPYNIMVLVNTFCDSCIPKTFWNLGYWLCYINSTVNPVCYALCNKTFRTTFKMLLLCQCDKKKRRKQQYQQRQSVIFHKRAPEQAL
# In short: as §1
# Sigma 1 = conditions: at 10 µM, active compounds read high
# In short: as §1
# Calcium Channel L-Type = conditions: at 10 µM, active compounds read high
# In short: as §1
# [7] = target: 5-hydroxytryptamine receptor 1A (Homo sapiens) (UniProt P08908); conditions: Serotonin (5-Hydroxytryptamine) 5-HT1A, at 10 µM, active compounds read high
# In short: as §1
# Rolipram = conditions: at 10 µM, active compounds read high
# In short: as §1
# [8] = target: Alpha-2A adrenergic receptor (Homo sapiens) (UniProt P08913); conditions: Adrenergic alpha2A, at 10 µM, active compounds read high
# In short: as §1
# Bradykinin B1 = conditions: at 10 µM, active compounds read high
# In short: as §1
# Opiate mu (OP3, MOP) = conditions: at 10 µM, active compounds read high
# In short: as §1
# Histamine H1 = conditions: at 10 µM, active compounds read high
# In short: as §1
# Adenosine A2A = conditions: at 10 µM, active compounds read high
# In short: as §1
# Transporter, GABA = conditions: at 10 µM, active compounds read high
# In short: as §1
# GABAA = conditions: central, at 10 µM, active compounds read high
# In short: as §1
# [9] = target: Muscarinic acetylcholine receptor M2 (Homo sapiens) (UniProt P08172); conditions: at 10 µM, active compounds read high
# In short: as §1
# Endothelin ETB = conditions: at 10 µM, active compounds read high
# In short: as §1
# [10] = target: Delta-type opioid receptor (Homo sapiens) (UniProt P41143); conditions: Opiate delat1 (OP1, DOP), at 10 µM, active compounds read high
# Chain of Delta-type opioid receptor (Homo sapiens) (P41143 whole entry, looked up): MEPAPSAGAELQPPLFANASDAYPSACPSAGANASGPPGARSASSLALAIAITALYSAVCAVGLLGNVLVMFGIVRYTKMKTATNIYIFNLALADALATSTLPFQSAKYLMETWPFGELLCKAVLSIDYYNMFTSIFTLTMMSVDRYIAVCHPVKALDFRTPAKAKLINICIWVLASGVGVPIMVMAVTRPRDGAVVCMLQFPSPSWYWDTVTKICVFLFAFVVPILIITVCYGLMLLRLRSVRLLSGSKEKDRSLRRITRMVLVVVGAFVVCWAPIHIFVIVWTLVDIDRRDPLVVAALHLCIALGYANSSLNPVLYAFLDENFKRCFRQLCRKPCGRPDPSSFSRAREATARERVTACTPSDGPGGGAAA
# In short: as §1
# Interleukin IL-1 = conditions: at 10 µM, active compounds read high
# In short: as §1
# Calcium Channel N-Type = conditions: at 10 µM, active compounds read high
# In short: as §1
# [11] = target: Neuropeptide Y receptor type 1 (Homo sapiens) (UniProt P25929); conditions: Neuropeptide Y Y1, at 10 µM, active compounds read high
# Chain of Neuropeptide Y receptor type 1 (Homo sapiens) (P25929 whole entry, looked up): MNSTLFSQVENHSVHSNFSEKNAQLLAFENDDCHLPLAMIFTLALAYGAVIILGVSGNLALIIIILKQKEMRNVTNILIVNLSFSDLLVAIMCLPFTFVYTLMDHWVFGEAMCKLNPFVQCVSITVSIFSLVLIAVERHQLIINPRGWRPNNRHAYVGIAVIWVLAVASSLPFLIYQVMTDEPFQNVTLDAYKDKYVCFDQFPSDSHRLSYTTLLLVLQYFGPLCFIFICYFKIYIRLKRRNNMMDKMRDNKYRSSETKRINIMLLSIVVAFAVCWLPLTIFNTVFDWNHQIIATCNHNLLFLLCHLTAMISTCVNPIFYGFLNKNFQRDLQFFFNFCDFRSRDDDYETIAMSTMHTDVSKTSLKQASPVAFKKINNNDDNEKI
# In short: as §1
# [12] = target: Kappa-type opioid receptor (Homo sapiens) (UniProt P41145); conditions: Opiate kappa (OP2, KOP), at 10 µM, active compounds read high
# In short: as §1
# [13] = target: D(1A) dopamine receptor (Homo sapiens) (UniProt P21728); conditions: Dopamine D1, at 10 µM, active compounds read high
# In short: as §1
# [14] = test system: Leukotriene, Cysteinyl CysLT1; conditions: at 10 µM, active compounds read high
# In short: as §1
# Adenosine A3 = conditions: at 10 µM, active compounds read high
# In short: as §1
# Imidazoline I2 = conditions: central, at 10 µM, active compounds read high
# In short: as §1
# [15] = target: Beta-2 adrenergic receptor (Homo sapiens) (UniProt P07550); conditions: Adrenergic beta2, at 10 µM, active compounds read high
# In short: as §1
# Adrenergic alpha1B = conditions: at 10 µM, active compounds read high
# In short: as §1
# [16] = target: Muscarinic acetylcholine receptor M1 (Homo sapiens) (UniProt P11229); conditions: at 10 µM, active compounds read high
# Chain of Muscarinic acetylcholine receptor M1 (Homo sapiens) (P11229 whole entry, looked up): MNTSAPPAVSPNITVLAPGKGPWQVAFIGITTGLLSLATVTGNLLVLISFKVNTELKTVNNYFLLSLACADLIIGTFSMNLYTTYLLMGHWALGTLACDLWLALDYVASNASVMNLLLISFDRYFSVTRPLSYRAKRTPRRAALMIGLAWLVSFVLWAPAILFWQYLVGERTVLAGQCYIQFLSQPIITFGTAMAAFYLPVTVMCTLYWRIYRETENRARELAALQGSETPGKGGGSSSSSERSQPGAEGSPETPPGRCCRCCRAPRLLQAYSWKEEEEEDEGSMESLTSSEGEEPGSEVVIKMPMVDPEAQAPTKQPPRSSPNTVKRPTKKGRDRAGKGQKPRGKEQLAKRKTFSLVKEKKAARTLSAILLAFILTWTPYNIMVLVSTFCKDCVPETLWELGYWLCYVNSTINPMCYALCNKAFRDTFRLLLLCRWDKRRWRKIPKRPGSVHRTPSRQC
# In short: as §1
# Cannabinoid CB1 = conditions: at 10 µM, active compounds read high
# In short: as §1
# Glutamate Kainate = conditions: at 10 µM, active compounds read high
# In short: as §1
# [17] = target: Voltage-gated inwardly rectifying potassium channel KCNH2 (Homo sapiens) (UniProt Q12809); conditions: Potassium Channel hERG, at 10 µM, active compounds read high
# Chain of Voltage-gated inwardly rectifying potassium channel KCNH2 (Homo sapiens) (Q12809 whole entry, looked up): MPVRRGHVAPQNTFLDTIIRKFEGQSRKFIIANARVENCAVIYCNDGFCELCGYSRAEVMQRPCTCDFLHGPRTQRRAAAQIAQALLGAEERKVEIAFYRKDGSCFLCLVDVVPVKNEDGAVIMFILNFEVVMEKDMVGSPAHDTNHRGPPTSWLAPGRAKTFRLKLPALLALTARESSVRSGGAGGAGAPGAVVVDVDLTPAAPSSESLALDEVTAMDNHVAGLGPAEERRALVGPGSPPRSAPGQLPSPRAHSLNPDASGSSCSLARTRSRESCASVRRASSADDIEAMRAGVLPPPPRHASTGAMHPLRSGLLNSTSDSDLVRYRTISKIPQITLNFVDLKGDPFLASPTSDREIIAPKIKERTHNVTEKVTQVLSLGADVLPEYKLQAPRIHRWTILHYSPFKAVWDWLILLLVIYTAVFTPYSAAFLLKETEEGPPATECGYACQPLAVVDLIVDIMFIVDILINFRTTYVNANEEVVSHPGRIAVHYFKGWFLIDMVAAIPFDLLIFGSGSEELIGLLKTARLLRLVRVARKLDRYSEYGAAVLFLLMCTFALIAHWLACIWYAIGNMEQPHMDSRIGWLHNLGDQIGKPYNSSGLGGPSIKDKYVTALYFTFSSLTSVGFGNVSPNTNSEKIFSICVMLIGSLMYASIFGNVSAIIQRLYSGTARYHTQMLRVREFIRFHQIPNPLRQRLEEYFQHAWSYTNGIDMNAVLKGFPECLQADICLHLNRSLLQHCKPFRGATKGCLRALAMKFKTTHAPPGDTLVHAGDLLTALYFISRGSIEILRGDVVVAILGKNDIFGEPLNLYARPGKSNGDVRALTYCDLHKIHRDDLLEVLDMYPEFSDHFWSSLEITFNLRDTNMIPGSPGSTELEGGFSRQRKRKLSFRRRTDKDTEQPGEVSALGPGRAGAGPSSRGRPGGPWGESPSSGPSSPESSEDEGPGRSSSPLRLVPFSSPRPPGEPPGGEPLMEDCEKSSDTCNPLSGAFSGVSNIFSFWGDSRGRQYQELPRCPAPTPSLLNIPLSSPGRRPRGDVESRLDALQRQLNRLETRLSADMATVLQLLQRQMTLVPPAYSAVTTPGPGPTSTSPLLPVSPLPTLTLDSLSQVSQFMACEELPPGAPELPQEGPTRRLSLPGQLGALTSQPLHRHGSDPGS
# In short: as §1
# [18] = test system: Voltage-dependent L-type calcium channel subunit beta-4 (Rattus norvegicus) + Pro-epidermal growth factor (Homo sapiens) + Estrogen receptor (Homo sapiens) + Glucocorticoid receptor (Homo sapiens) + 5-hydroxytryptamine receptor 1A (Homo sapiens) + Alpha-2A adrenergic receptor (Homo sapiens) + Adenosine receptor A3 (Homo sapiens) + Androgen receptor (Homo sapiens) + Muscarinic acetylcholine receptor M1 (Homo sapiens) + D(4) dopamine receptor (Homo sapiens) + Alpha-2A adrenergic receptor (Rattus norvegicus) + Sodium- and chloride-dependent GABA transporter 1 (Rattus norvegicus) + Endothelin receptor type B (Homo sapiens) + Histamine H2 receptor (Homo sapiens) + Endothelin-1 receptor (Homo sapiens) + Neuropeptide Y receptor type 1 (Homo sapiens) + B2 bradykinin receptor (Homo sapiens) + Sodium-dependent serotonin transporter (Homo sapiens) + Histamine H1 receptor (Homo sapiens) + Mu-type opioid receptor (Homo sapiens) + D(3) dopamine receptor (Homo sapiens) + Delta-type opioid receptor (Homo sapiens) + Kappa-type opioid receptor (Homo sapiens) + Glutamate receptor ionotropic, kainate 3 (Rattus norvegicus) + 5-hydroxytryptamine receptor 3A (Homo sapiens) + Melatonin receptor type 1A (Homo sapiens) + Neuropeptide Y receptor type 2 (Homo sapiens) + P2Y purinoceptor 1 (Rattus norvegicus) + Thyroid hormone receptor alpha (Rattus norvegicus) + Glutamate receptor ionotropic, NMDA 2B (Rattus norvegicus) + Sodium-dependent dopamine transporter (Homo sapiens) + Protein kinase C zeta type …; conditions: at 10 µM, active compounds read high
# In short: as §1
# [19] = test system: Serotonin (5-Hydroxytryptamine) 5-HT3; conditions: at 10 µM, active compounds read high
# In short: as §1
# Bradykinin B2 = conditions: at 10 µM, active compounds read high
# In short: as §1
# [20] = test system: Transporter, Serotonin (5-Hydroxytryptamine); conditions: at 10 µM, active compounds read high
# In short: as §1
# Glutamate NMDA = conditions: at 10 µM, active compounds read high
# In short: as §1
# Adrenergic alpha1A = conditions: at 10 µM, active compounds read high
# In short: as §1
# Dopamine D4.2 = conditions: at 10 µM, active compounds read high
# In short: as §1
# Endothelin ETA = conditions: at 10 µM, active compounds read high
# In short: as §1
# Adrenergic beta1 = conditions: at 10 µM, active compounds read high
# In short: as §1
# Phorbol Ester = conditions: at 10 µM, active compounds read high
# In short: as §1
# Adrenergic alpha1D = conditions: at 10 µM, active compounds read high
# In short: as §1
# Tachykinin NK1 = conditions: at 10 µM, active compounds read high
# In short: as §1
# [21] = target: 5-hydroxytryptamine receptor 2B (Homo sapiens) (UniProt P41595); conditions: Serotonin (5-Hydroxytryptamine) 5-HT2B, at 10 µM, active compounds read high
# In short: as §1
# Potassium Channel [KATP] = conditions: at 10 µM, active compounds read high
# In short: as §1
# [22] = target: Estrogen receptor (Homo sapiens) (UniProt P03372); conditions: Estrogen Eralpha, at 10 µM, active compounds read high
# Chain of Estrogen receptor (Homo sapiens) (P03372 whole entry, looked up): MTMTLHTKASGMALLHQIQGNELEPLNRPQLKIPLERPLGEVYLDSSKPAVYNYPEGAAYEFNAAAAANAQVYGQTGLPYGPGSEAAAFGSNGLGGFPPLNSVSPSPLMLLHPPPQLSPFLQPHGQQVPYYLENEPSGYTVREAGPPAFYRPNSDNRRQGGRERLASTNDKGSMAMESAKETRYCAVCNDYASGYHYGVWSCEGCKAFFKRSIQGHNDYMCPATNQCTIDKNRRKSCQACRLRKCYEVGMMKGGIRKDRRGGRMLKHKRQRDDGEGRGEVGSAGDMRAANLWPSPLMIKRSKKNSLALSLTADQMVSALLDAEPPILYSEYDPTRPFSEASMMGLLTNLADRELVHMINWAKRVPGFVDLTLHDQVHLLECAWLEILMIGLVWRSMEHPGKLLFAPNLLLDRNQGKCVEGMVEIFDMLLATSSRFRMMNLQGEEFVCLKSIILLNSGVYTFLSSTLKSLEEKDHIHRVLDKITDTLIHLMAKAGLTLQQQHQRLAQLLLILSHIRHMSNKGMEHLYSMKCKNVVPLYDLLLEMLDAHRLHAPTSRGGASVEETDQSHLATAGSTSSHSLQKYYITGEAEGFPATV
# In short: as §1
# Histamine H2 = conditions: at 10 µM, active compounds read high
# In short: as §1
# [23] = test system: Epidermal Growth Factor (EGF); conditions: at 10 µM, active compounds read high
# In short: as §1
# [24] = test system: Androgen (Testosterone) AR; conditions: at 10 µM, active compounds read high
# In short: as §1
# [25] = target: Platelet-activating factor receptor (Homo sapiens) (UniProt P25105); conditions: Platelet Activating Factor (PAF), at 10 µM, active compounds read high
# Chain of Platelet-activating factor receptor (Homo sapiens) (P25105 whole entry, looked up): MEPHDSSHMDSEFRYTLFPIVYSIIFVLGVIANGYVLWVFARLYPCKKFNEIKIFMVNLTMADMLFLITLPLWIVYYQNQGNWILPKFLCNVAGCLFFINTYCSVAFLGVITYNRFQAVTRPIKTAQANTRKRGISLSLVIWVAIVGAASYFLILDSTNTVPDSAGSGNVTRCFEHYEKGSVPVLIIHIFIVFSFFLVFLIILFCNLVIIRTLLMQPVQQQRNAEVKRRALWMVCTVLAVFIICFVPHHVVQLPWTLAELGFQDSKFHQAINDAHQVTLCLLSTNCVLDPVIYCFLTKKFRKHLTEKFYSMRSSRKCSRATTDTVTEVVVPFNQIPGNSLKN
# In short: as §1
# GABAB1A = conditions: at 10 µM, active compounds read high
# In short: as §1
compound,measurement,setting,value
Cc1ccc(Cc2c(C)nc3nc(SCC(=O)NCCN4CCNCC4)nn3c2C)cc1,inhibition of radioligand binding,Dopamine D2S,5% (inactive)
same,inhibition of radioligand binding,[1],-3% (inactive)
same,inhibition of radioligand binding,Histamine H3,9% (inactive)
same,inhibition of radioligand binding,Nicotinic Acetylcholine,1% (inactive)
same,inhibition of radioligand binding,[2],62%
same,inhibition of radioligand binding,Purinergic P2X,6% (inactive)
same,inhibition of radioligand binding,Melatonin MT1,3% (inactive)
same,inhibition of radioligand binding,Thyroid Hormone,5% (inactive)
same,inhibition of radioligand binding,[3],17% (inactive)
same,inhibition of radioligand binding,[4],0% (inactive)
same,inhibition of radioligand binding,[5],17% (inactive)
same,inhibition of radioligand binding,Adenosine A1,9% (inactive)
same,inhibition of radioligand binding,Purinergic P2Y,3% (inactive)
same,inhibition of radioligand binding,Prostanoid EP4,1% (inactive)
same,inhibition of radioligand binding,[6],54%
same,inhibition of radioligand binding,Sigma 1,12% (inactive)
same,inhibition of radioligand binding,Calcium Channel L-Type; Benzothiazepine site,11% (inactive)
same,inhibition of radioligand binding,Calcium Channel L-Type; Dihydropyridine site,3% (inactive)
same,inhibition of radioligand binding,[7],15% (inactive)
same,inhibition of radioligand binding,Rolipram,1% (inactive)
same,inhibition of radioligand binding,[8],16% (inactive)
same,inhibition of radioligand binding,Bradykinin B1,5% (inactive)
same,inhibition of radioligand binding,"Opiate mu (OP3, MOP)",11% (inactive)
same,inhibition of radioligand binding,Histamine H1,24% (inactive)
same,inhibition of radioligand binding,Adenosine A2A,-2% (inactive)
same,inhibition of radioligand binding,"Transporter, GABA",2% (inactive)
same,inhibition of radioligand binding,GABAA; Flunitrazepam site,19% (inactive)
same,inhibition of radioligand binding,GABAA; Muscimol site,26% (inactive)
same,inhibition of radioligand binding,[9],49% (inactive)
same,inhibition of radioligand binding,Endothelin ETB,-1% (inactive)
same,inhibition of radioligand binding,[10],-3% (inactive)
same,inhibition of radioligand binding,Interleukin IL-1,13% (inactive)
same,inhibition of radioligand binding,Calcium Channel N-Type,5% (inactive)
same,inhibition of radioligand binding,[11],0% (inactive)
same,inhibition of radioligand binding,[12],18% (inactive)
same,inhibition of radioligand binding,[13],6% (inactive)
same,inhibition of radioligand binding,[14],-7% (inactive)
same,inhibition of radioligand binding,Adenosine A3,2% (inactive)
same,inhibition of radioligand binding,Imidazoline I2,31% (inactive)
same,inhibition of radioligand binding,[15],14% (inactive)
same,inhibition of radioligand binding,Adrenergic alpha1B,63%
same,inhibition of radioligand binding,[16],42% (inactive)
same,inhibition of radioligand binding,Cannabinoid CB1,9% (inactive)
same,inhibition of radioligand binding,Glutamate Kainate,16% (inactive)
same,inhibition of radioligand binding,[17],13% (inactive)
same,inhibition of radioligand binding,[18],1% (inactive)
same,inhibition of radioligand binding,[19],-4% (inactive)
same,inhibition of radioligand binding,Bradykinin B2,-4% (inactive)
same,inhibition of radioligand binding,[20],16% (inactive)
same,inhibition of radioligand binding,Glutamate NMDA; Glycine site,10% (inactive)
same,inhibition of radioligand binding,Glutamate NMDA; Phencyclidine site,12% (inactive)
same,inhibition of radioligand binding,Glutamate NMDA; agonist site,3% (inactive)
same,inhibition of radioligand binding,Adrenergic alpha1A,27% (inactive)
same,inhibition of radioligand binding,Dopamine D4.2,-1% (inactive)
same,inhibition of radioligand binding,Endothelin ETA,-5% (inactive)
same,inhibition of radioligand binding,Adrenergic beta1,-2% (inactive)
same,inhibition of radioligand binding,Phorbol Ester,-1% (inactive)
same,inhibition of radioligand binding,Adrenergic alpha1D,60%
same,inhibition of radioligand binding,Tachykinin NK1,24% (inactive)
same,inhibition of radioligand binding,[21],21% (inactive)
same,inhibition of radioligand binding,Potassium Channel [KATP],-11% (inactive)
same,inhibition of radioligand binding,[22],-4% (inactive)
same,inhibition of radioligand binding,Histamine H2,6% (inactive)
same,inhibition of radioligand binding,[23],7% (inactive)
same,inhibition of radioligand binding,[24],7% (inactive)
same,inhibition of radioligand binding,[25],3% (inactive)
same,inhibition of radioligand binding,GABAB1A,7% (inactive)
